4 compounds from ChEMBL document CHEMBL1145409, “New sst4/5-selective somatostatin peptidomimetics based on a constrained tryptophan scaffold” (J Med Chem, 2007) can be followed below.

Experiment [1] concerns the target T1, Somatostatin receptor type 5 (Homo sapiens, UniProt P35346). Nature of the experiment: Displacement of [125I][Leu8-D-Trp22, Tyr25]-SRIF28 from human SST5 receptor. The essentials:
(§1)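 Membrane pellets from CHO-K1 or CCL39 cells stably expressing the human receptor subtype, cut as 20 µm sections on slides for receptor autoradiography. Full displacement of [125I]-[Leu8,D-Trp22,Tyr25]-SRIF-28 by unlabeled compound at 0.1–1000 nmol/L, SRIF-28 run in parallel. Quantified by image analysis against calibrated isotope tissue standards to give IC50; mean ± SEM of 2–4 independent repetitions.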
Background: In a radioligand displacement assay an active substance lowers the binding of a labelled ligand.

The target in experiment [2] is Somatostatin receptor type 3 (Homo sapiens, UniProt P32745). Nature of the experiment: Displacement of [125I][Leu8-D-Trp22, Tyr25]-SRIF28 from human SST3 receptor. Summed up:
as §1

For experiment [3], the target named is Somatostatin receptor type 4 (Homo sapiens, UniProt P31391). Nature of the experiment: Displacement of [125I][Leu8-D-Trp22, Tyr25]-SRIF28 from human SST4 receptor. Summed up: as §1
Somatostatin receptor type 4, sequence (P31391 whole entry): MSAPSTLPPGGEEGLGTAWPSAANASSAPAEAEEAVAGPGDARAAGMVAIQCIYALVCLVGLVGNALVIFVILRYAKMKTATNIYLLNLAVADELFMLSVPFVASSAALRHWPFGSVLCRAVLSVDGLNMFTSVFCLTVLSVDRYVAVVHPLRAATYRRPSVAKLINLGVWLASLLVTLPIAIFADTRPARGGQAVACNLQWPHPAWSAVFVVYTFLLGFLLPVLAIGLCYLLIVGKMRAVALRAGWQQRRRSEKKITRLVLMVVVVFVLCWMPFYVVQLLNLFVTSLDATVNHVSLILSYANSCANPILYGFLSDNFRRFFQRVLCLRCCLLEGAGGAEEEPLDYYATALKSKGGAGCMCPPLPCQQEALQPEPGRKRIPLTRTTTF
Experiment [4] concerns the target Somatostatin receptor type 1 (Homo sapiens, UniProt P30872). The experiment can be described thus: Displacement of [125I][Leu8-D-Trp22, Tyr25]-SRIF28 from human SST1 receptor. The essentials:
as §1

Experiment [5] deals with Somatostatin receptor type 2 (Homo sapiens, UniProt P30874). The experiment can be described thus: Displacement of [125I][Leu8-D-Trp22, Tyr25]-SRIF28 from human SST2 receptor. Summed up: as §1
Somatostatin receptor type 2, sequence (P30874 whole entry): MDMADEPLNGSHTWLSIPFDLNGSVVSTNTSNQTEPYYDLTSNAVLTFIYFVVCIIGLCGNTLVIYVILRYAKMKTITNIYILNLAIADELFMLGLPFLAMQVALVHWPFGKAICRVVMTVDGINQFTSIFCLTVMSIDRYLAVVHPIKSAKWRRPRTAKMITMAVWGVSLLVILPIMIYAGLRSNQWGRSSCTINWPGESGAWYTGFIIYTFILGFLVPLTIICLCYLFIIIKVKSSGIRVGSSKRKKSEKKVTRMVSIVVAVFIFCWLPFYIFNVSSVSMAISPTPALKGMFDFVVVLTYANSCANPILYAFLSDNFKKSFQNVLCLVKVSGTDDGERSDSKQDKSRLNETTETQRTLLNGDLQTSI
Experiment [6] addresses T1, Somatostatin receptor type 5. The experiment can be described thus: Agonist activity at human SST5 receptor expressed in CHOK1 cells assessed as effect on forskolin-induced cAMP production. The class given is functional, cell-based, CHO-K1. The essentials: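 Stably transfected sst5 CHO-K1 cells preincubated 30 min at 37 °C in medium with 0.5 mM IBMX, then 30 min at 37 °C with 0.5 mM IBMX, with or without 10 µM forskolin and graded compound concentrations. Cells lysed; cAMP measured by scintillation proximity assay, expressed as % stimulation over nonstimulated level. EC50 from nonlinear regression of dose-response curves; three experiments, triplicate wells.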
Background: cAMP levels reflect the balance of adenylyl cyclase and phosphodiesterase activity.

Somatostatin receptor type 3, sequence (P32745 whole entry): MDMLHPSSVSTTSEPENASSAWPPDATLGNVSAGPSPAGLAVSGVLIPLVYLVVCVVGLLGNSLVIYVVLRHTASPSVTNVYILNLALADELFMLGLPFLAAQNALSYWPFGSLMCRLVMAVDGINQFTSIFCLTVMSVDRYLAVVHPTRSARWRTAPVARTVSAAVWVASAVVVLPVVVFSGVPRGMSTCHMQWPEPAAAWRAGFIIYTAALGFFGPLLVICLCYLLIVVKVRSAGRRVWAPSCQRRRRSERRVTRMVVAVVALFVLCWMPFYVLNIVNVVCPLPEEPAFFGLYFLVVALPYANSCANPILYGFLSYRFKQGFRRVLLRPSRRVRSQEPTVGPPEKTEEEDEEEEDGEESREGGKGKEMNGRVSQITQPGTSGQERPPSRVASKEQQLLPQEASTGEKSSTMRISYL
Somatostatin receptor type 1, sequence (P30872 whole entry): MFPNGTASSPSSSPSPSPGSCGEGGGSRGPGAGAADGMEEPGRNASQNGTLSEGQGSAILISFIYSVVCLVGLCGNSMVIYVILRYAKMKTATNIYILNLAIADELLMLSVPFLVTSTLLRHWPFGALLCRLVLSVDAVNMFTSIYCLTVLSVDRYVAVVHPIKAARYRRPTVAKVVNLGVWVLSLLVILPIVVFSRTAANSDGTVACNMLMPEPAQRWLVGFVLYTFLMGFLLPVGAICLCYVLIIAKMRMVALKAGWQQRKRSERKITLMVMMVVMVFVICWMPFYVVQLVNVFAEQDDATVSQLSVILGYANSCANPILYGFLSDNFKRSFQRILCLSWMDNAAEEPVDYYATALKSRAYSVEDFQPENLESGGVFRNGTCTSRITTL
T1 sequence (P35346 whole entry): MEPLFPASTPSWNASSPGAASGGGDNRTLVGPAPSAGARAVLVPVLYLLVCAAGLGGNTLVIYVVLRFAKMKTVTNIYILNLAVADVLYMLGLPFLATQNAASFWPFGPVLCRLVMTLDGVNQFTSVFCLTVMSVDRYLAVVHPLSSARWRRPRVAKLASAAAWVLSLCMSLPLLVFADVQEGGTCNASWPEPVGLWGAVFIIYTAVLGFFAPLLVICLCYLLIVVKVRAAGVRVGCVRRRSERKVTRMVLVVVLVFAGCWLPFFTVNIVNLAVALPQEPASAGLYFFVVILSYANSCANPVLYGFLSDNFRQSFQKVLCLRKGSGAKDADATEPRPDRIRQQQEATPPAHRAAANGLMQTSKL

As for `NCCCCCN1Cc2[nH]c3ccccc3c2C[C@@H](NC(=O)CC(c2ccccc2)c2ccccc2)C1=O`, the IC50 is 0.318 µM in experiment [1]; more than 1 µM in experiment [2]; 0.129 µM in experiment [3]; more than 1 µM in experiment [4]; 0.357 µM in experiment [5].
Turning to `NCCCC[C@@H](C(=O)NCc1ccccc1)N1Cc2[nH]c3ccccc3c2C[C@@H](NC(=O)Cc2ccccc2)C1=O`, the IC50 in experiment [1] came to 0.0012 µM; in experiment [2], 0.251 µM; in experiment [3] it was 0.0033 µM; in experiment [4], 0.233 µM; in experiment [5], 0.083 µM. The concentration giving a half-maximal response (EC50) in experiment [6] came out at 0.013 µM.
In the case of `NCCCC[C@@H](C(=O)NCc1ccccc1)N1Cc2[nH]c3ccccc3c2C[C@@H](NC(=O)CC(c2ccccc2)c2ccccc2)C1=O`, the IC50 was 0.008 µM in experiment [1]; 0.694 µM in experiment [2]; 0.073 µM in experiment [3]; 0.089 µM in experiment [4]; 0.103 µM in experiment [5].
For `NCCCCCN1Cc2[nH]c3ccccc3c2C[C@@H](NC(=O)Cc2ccccc2)C1=O`, the IC50 in experiment [1] was 0.245 µM; in experiment [2] it was more than 1 µM; in experiment [3], 0.075 µM; in experiment [4], more than 1 µM; in experiment [5], more than 1 µM.

The term IC50 denotes the concentration that gives 50% inhibition. A lower IC50 goes with inhibition by little substance. Broadly, the EC50 is the concentration needed to bring the measured effect to its halfway point.
